The values below come from ChEMBL document CHEMBL5653631, “A Potent and Selective ULK1 Inhibitor Suppresses Autophagy and Sensitizes Cancer Cells to Nutrient Stress” (iScience, 2018).

As usually defined, the inhibition is the drop in the measured response relative to a control, in per cent.

In assay [1] the target is T1, Dual specificity tyrosine-phosphorylation-regulated kinase 3 (Homo sapiens) (UniProt O43781).
T1 sequence (whole entry): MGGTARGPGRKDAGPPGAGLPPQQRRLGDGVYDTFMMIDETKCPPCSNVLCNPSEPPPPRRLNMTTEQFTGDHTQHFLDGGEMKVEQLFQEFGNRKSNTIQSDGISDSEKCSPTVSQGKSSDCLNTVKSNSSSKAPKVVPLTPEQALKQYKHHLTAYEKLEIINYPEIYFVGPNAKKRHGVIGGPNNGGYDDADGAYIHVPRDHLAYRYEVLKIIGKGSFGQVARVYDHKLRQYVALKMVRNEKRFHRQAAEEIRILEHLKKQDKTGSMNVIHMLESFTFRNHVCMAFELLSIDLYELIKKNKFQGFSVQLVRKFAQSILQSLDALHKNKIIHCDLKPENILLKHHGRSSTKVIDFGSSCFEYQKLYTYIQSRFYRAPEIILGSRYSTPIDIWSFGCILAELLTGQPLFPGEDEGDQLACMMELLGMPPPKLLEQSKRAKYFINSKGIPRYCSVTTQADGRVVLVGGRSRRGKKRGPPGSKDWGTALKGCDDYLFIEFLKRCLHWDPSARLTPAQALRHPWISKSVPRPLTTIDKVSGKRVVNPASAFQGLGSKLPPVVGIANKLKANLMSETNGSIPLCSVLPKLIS
In words: Inhibition of human recombinant DYRK3 at 40 nM in presence of ATP by radiometric assay relative to control.

The target of assay [2] is Serine/threonine-protein kinase Nek4 (Homo sapiens) (UniProt P51957). In words: Inhibition of human recombinant NEK4 at 500 nM in presence of ATP by radiometric assay relative to control.
Assay [3] concerns the target T2, Serine/threonine-protein kinase Nek9 (Homo sapiens) (UniProt Q8TD19).
T2 sequence (whole entry): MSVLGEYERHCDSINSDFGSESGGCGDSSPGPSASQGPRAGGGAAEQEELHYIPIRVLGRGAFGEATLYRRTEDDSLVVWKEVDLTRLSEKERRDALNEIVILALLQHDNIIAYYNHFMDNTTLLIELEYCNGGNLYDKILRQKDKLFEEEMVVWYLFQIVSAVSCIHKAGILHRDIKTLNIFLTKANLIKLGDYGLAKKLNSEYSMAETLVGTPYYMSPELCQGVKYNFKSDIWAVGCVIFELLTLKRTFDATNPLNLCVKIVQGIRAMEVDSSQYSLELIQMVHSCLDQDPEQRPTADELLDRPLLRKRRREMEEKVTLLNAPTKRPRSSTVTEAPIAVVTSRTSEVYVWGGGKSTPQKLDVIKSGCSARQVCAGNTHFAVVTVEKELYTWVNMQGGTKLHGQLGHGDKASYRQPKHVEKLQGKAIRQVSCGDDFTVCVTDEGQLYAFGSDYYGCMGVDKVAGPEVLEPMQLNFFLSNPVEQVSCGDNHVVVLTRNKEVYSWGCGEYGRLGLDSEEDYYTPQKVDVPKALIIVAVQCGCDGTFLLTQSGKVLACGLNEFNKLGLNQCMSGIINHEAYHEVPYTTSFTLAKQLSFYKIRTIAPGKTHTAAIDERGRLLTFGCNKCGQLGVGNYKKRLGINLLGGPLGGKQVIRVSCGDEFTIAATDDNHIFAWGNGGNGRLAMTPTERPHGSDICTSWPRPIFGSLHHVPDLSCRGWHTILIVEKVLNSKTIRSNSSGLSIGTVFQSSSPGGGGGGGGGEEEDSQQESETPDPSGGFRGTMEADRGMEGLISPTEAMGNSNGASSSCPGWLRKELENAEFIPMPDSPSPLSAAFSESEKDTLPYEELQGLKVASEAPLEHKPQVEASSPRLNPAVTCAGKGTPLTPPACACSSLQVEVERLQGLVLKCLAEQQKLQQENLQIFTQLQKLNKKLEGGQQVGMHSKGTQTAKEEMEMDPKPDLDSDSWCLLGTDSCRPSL
As to the kind of experiment: Inhibition of human recombinant NEK9 at 15 nM related to control ULK1.

In assay [4] the target is T3, Serine/threonine-protein kinase BRSK2 (Homo sapiens) (UniProt Q8IWQ3).
T3 sequence (whole entry): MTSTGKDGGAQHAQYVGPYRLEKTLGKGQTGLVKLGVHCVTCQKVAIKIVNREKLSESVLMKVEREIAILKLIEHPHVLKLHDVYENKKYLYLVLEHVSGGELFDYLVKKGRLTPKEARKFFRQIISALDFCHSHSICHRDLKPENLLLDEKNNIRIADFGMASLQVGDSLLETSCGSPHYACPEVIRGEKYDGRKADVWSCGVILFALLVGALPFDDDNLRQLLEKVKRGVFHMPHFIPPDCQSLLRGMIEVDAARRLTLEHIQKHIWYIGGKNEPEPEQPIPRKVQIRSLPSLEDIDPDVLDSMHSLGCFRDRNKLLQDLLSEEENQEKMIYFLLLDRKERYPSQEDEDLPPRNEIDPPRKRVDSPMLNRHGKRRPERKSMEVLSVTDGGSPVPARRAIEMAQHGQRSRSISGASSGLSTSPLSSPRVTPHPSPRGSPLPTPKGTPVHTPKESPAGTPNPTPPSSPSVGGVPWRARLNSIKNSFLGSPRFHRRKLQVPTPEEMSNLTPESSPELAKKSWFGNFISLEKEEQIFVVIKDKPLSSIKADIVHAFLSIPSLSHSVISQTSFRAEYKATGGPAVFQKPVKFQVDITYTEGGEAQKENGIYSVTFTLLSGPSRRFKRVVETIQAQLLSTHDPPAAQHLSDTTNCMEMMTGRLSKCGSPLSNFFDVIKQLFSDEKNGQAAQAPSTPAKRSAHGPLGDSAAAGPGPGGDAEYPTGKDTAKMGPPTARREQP
In words: Inhibition of human recombinant BRSK2 at 15 nM related to control ULK1. In outline:
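Recombinant human kinase panel (327 kinases) run as radiometric activity assays, each kinase in duplicate at one compound concentration. Activity remaining expressed relative to vehicle control; percent inhibition taken as 100% minus % activity remaining.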

Serine/threonine-protein kinase Nek4 (Homo sapiens), sequence (P51957 whole entry, looked up): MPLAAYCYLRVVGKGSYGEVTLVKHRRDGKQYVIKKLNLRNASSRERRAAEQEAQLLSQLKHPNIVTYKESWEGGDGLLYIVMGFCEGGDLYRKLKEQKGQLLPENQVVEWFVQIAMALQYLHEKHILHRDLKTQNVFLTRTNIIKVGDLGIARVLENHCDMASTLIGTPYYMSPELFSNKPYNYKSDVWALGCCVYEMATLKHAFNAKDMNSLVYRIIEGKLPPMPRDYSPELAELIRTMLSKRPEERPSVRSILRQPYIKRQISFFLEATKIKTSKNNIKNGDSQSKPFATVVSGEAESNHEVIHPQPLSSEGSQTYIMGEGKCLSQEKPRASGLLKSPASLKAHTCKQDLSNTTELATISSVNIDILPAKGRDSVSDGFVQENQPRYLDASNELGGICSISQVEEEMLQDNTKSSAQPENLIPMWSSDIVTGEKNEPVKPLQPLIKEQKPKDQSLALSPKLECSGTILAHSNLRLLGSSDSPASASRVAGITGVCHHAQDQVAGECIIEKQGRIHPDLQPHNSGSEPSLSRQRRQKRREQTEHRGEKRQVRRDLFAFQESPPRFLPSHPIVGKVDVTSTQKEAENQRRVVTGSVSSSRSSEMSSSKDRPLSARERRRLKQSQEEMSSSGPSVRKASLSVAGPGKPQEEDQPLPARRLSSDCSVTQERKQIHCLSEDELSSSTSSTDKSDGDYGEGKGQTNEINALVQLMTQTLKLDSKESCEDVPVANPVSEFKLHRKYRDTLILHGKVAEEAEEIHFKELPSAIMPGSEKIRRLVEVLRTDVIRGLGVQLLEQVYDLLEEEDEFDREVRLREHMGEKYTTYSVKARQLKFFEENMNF

`O=C(N[C@@H](C1CC1)C(F)(F)F)c1cc(-c2cnn3cc(-c4ccc(F)cc4)cnc23)cs1`: in assay [1], the inhibition is 30%.

Regarding `CNC(=O)c1ccccc1Oc1nc(Nc2cc(OC)c(OC)c(OC)c2)ncc1Br`, in assay [2], the inhibition came out at 23%.

Regarding `CC(C)[C@H](NC(=O)c1cc(-c2cnn3cc(-c4ccc(OCCN5CCCCC5)cc4)cnc23)cs1)C(F)(F)F`, the fold change (FC) came to 0.25 in assay [3] and 0.28 in assay [4].
